Data taken from ChEMBL document CHEMBL2176904, “Nonpeptidic lysosomal modulators derived from z-phe-ala-diazomethylketone for treating protein accumulation diseases” (ACS Med Chem Lett, 2012).
The source made the active and inactive calls. The calls are words filed in the database; no cut-off is given here.

Experiments:
[1] = test system: Hippocampus; test: Up-regulation of cathepsin-B level in lysosome of rat hippocampal slice cultures at 10 uM after 4 days by immunoblot analysis relative to PADK
[2] = target: T1, Cathepsin B (Homo sapiens, UniProt P07858); test: Inhibition of cathepsin-B using Z-Arg-Arg AMC as substrate by fluorescence assay relative to control; conditions: concentration not given here
Procedure, shortened: (§1)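 Z-Arg-Arg AMC as fluorogenic substrate, compounds titrated. Mean fluorescence units ± SEM were normalized to percent of control. Percent inhibition and IC50 range were fitted by nonlinear regression with one-site competition equations. Untreated control activity was compared with the highest compound concentration by unpaired t test.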

[3] = test system: Hippocampus; test: Up-regulation of cathepsin-D level in lysosome of rat hippocampal slice cultures at 10 uM after 4 days by immunoblot analysis relative to PADK
[4] = test system: Hippocampus; test: Up-regulation of cathepsin-B level in lysosome of rat hippocampal slice cultures at 20 uM after 4 days by immunoblot analysis; assay type: functional, tissue-based; conditions: 10 uM, in the assay text read “10 uM” for “20 uM”
[5] = test system: Mus musculus; test: Reduction of 8 to 10-kDa oligomeric amyloid beta species in APPSwInd transgenic mouse 20Lms/2J hippocampal homogenates at 25 mg/kg, ip qd for 9 days relative to wild type mouse; assay type: functional, organism-based; set-up: dose 25 mg/kg; conditions: Hippocampus
[6] = test system: Mus musculus; test: Increase of active form of cathepsin-B level in APPSwInd transgenic mouse 20Lms/2J hippocampal homogenates at 25 mg/kg, ip qd for 9 days relative to wild type mouse; assay type: functional, organism-based; set-up: dose 25 mg/kg; conditions: Hippocampus
[7] = test system: Mus musculus; test: Inhibition of postsynaptic loss of GluR1 protein level in APPSwInd transgenic mouse 20Lms/2J hippocampal homogenates at 25 mg/kg, ip qd for 9 days relative to wild type mouse; assay type: functional, organism-based; set-up: dose 25 mg/kg; conditions: Hippocampus
[8] = test system: Mus musculus; test: Inhibition of presynaptic loss of amphiphysin-I protein level in APPSwInd transgenic mouse 20Lms/2J hippocampal homogenates at 25 mg/kg, ip qd for 9 days relative to wild type mouse; conditions: Hippocampus
[9] = target: T1, Cathepsin B; test: Inhibition of cathepsin-B using Z-Arg-Arg AMC as substrate by fluorescence assay
Procedure, shortened: as §1

[10] = test system: Hippocampus; test: Up-regulation of cathepsin-B level in lysosome of rat hippocampal slice cultures at 3 to 10 uM after 4 days by immunoblot analysis in presence of brefeldin-A; assay type: functional, tissue-based
Procedure, shortened: (§2)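 Organotypic hippocampal slice cultures from rat were treated daily with compound or vehicle. Cathepsin immunoreactivity was measured by immunoblot image analysis and reported as mean IOD ± SEM. Where stated, brefeldin A was co-present.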

[11] = test system: Hippocampus; test: Up-regulation of cathepsin-D level in lysosome of rat hippocampal slice cultures at 3 to 10 uM after 4 days by immunoblot analysis in presence of brefeldin-A; assay type: functional, tissue-based
Procedure, shortened: as §2

[12] = test system: Hippocampus; test: Up-regulation of cathepsin-B level in lysosome of rat hippocampal slice cultures at 3 to 10 uM after 4 days by immunoblot analysis; assay type: functional, tissue-based
Procedure, shortened: as §2

[13] = test system: Hippocampus; test: Up-regulation of cathepsin-D level in lysosome of rat hippocampal slice cultures at 3 to 10 uM after 4 days by immunoblot analysis; assay type: functional, tissue-based
Procedure, shortened: as §2

[14] = test system: Hippocampus; test: Up-regulation of cathepsin-D level in lysosome of rat hippocampal slice cultures at 0.3 to 1 uM after 4 days by immunoblot analysis; assay type: functional, tissue-based
Procedure, shortened: as §2

[15] = test system: Hippocampus; test: Up-regulation of cathepsin-B level in lysosome of rat hippocampal slice cultures at 0.3 to 1 uM after 4 days by immunoblot analysis; assay type: functional, tissue-based
Procedure, shortened: as §2

Compound: [N-]=[N+]=CC(=O)N(Cc1ccccc1)C[C@@H](O)[C@H](Cc1ccccc1)NC(=O)OCc1ccccc1
- fold change (FC) [1]: 2
- inhibition [2]: 13%
- fold change (FC) [3]: 2
- Activity [4]: Active

Compound: CC(=O)N(Cc1ccccc1)C[C@@H](O)[C@H](Cc1ccccc1)NC(=O)OCc1ccccc1
- Activity [5]: Active
- Activity [6]: Active
- inhibition [7]: Active
- inhibition [2]: 8%
- inhibition [8]: Active
- IC50 [9]: > 100000 nM
- Activity [4]: Active

Compound: C[C@H](NC(=O)[C@H](Cc1ccccc1)NC(=O)OCc1ccccc1)C(=O)C=[N+]=[N-]
- Activity [10]: inactive
- Activity [11]: inactive
- inhibition [2]: 100%
- Activity [12]: Active
- Activity [13]: Active
- IC50 [9]: 9400 nM

Compound: CCCNC(=O)[C@H]1O[C@@H]1C(=O)N[C@H](C(=O)N1CCC[C@H]1C(=O)OC)[C@@H](C)CC
- inhibition [2]: 100%
- Activity [14]: inactive
- Activity [15]: inactive
- IC50 [9]: 80 nM

Compound: N#[N+][CH-]C(=O)N(Cc1ccccc1)C[C@@H](O)[C@H](Cc1ccccc1)NC(=O)OCc1ccccc1
- IC50 [9]: 2000 nM
